The source made the active and inactive calls. No cut-off for these calls is given here.
Experiments:
[1] = molecular target: T1, Tyrosine-protein phosphatase non-receptor type 1 (Homo sapiens) (UniProt P18031); assay: Inhibitory activity against recombinant human PTP1B at 10 uM
T1 sequence (whole entry): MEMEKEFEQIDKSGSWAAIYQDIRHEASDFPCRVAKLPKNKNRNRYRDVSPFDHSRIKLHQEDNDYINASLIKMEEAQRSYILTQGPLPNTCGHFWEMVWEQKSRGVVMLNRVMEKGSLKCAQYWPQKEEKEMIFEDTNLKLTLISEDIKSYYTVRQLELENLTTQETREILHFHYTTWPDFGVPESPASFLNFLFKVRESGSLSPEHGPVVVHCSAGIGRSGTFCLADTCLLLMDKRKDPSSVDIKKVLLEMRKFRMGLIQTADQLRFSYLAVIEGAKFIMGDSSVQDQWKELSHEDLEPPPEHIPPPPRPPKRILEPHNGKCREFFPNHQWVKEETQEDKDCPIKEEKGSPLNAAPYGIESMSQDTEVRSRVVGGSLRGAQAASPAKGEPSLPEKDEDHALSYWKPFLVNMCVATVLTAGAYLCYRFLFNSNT

[2] = molecular target: T2, Tyrosine-protein phosphatase non-receptor type 1 (Homo sapiens, UniProt P18031); assay: Inhibitory activity against recombinant human PTP1B
T2 sequence (P18031 whole entry): T1 sequence (whole entry)
Outline: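 Recombinant human PTP-1B (0.1 μg) incubated with 20 μM fluorescein diphosphate and compound in 30 mM Tris, 75 mM NaCl, 0.67 mM EDTA, 1 mM DTT, pH 8.0, for 1 h at room temperature. Product fluorescein monophosphate read by fluorescence (ex 485 nm, em 538 nm). IC50 reported.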

[3] = molecular target: T3, M-phase inducer phosphatase 1 (Homo sapiens) (UniProt P30304); assay: Inhibitory activity against cdc25A phosphatase at 10 uM
T3 sequence (whole entry): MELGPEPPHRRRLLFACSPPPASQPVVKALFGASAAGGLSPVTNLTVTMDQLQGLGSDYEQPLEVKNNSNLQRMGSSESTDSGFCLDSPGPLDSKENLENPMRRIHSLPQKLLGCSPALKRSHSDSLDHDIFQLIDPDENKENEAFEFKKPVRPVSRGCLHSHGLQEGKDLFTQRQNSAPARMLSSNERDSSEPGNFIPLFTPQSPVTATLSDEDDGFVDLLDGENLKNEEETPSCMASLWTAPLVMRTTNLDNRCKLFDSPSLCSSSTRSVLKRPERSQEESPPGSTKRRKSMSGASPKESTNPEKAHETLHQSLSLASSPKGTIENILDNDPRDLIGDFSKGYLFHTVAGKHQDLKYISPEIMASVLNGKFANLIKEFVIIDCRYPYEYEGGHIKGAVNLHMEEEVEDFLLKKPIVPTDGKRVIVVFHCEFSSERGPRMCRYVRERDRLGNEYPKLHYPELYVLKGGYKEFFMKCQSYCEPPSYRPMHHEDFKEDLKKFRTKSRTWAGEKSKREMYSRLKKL
Outline: (§1)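 Phosphatase selectivity panel using fluorescein diphosphate substrate at 20 μM, the same level as in the PTP-1B assay. Compound tested at a single concentration of 10 μM; percent inhibition of enzyme activity reported.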

[4] = molecular target: T4, Receptor-type tyrosine-protein phosphatase C (Homo sapiens) (UniProt P08575); assay: Inhibitory activity against CD45 phosphatase at 10 uM; outline: as §1
T4 sequence (whole entry): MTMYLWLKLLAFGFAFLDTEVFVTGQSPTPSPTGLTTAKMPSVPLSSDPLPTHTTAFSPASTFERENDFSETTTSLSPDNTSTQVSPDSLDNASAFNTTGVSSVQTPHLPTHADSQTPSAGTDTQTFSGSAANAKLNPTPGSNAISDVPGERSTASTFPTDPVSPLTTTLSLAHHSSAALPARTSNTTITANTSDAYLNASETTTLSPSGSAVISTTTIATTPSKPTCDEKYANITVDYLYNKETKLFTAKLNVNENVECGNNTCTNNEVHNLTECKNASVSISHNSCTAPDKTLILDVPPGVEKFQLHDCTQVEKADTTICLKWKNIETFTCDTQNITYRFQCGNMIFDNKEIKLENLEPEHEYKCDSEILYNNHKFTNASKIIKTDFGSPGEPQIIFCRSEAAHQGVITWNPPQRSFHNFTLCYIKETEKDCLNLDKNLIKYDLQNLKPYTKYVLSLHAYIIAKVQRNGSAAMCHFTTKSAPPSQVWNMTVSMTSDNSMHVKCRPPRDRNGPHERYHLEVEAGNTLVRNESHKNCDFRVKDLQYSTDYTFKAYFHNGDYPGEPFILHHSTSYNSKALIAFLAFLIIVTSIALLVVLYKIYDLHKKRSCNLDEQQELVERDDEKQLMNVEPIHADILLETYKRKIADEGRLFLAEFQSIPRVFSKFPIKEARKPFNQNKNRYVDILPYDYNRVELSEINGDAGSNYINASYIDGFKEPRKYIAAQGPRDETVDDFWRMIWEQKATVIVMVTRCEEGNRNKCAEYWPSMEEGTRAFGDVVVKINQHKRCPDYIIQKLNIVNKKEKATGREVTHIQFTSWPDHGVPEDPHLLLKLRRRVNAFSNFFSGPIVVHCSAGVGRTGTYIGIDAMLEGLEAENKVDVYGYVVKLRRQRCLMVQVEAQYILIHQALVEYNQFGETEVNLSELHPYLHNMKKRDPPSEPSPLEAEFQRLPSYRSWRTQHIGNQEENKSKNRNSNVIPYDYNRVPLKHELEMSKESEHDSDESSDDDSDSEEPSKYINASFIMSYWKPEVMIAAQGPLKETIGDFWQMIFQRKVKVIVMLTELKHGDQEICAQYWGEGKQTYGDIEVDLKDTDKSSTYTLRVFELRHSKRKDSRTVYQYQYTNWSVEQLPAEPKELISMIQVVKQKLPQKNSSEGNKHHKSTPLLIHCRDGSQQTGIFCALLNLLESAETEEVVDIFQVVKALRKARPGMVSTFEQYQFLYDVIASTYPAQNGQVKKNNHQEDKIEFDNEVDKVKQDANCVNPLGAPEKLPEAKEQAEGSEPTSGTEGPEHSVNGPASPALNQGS

[5] = molecular target: Tyrosine-protein phosphatase YopH (Yersinia enterocolitica) (UniProt P15273); assay: Inhibitory activity against YOP protein tyrosine phosphatase at 10 uM
Outline: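 Yop phosphatase tested in the nine-phosphatase selectivity panel with 20 μM fluorescein diphosphate as substrate. Inhibitor tested at a single concentration of 10 μM; the value is % inhibition.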

[6] = molecular target: Dual specificity protein phosphatase 3 (Homo sapiens, UniProt P51452); assay: Inhibitory activity against VH1-related phosphatase VHR at 10 uM; outline: as §1
[7] = molecular target: Serine/threonine-protein phosphatase PP1-gamma catalytic subunit (Homo sapiens, UniProt P36873); assay: Inhibitory activity against Protein phosphatase 1 at 10 uM; outline: as §1
[8] = molecular target: Receptor-type tyrosine-protein phosphatase F (Homo sapiens, UniProt P10586); assay: Inhibitory activity against LAR protein tyrosine phosphatase at 10 uM; outline: as §1
[9] = molecular target: T5, M-phase inducer phosphatase 2 (Homo sapiens) (UniProt P30305); assay: Inhibitory activity against cdc25B phosphatase at 10 uM; outline: as §1
T5 sequence (whole entry): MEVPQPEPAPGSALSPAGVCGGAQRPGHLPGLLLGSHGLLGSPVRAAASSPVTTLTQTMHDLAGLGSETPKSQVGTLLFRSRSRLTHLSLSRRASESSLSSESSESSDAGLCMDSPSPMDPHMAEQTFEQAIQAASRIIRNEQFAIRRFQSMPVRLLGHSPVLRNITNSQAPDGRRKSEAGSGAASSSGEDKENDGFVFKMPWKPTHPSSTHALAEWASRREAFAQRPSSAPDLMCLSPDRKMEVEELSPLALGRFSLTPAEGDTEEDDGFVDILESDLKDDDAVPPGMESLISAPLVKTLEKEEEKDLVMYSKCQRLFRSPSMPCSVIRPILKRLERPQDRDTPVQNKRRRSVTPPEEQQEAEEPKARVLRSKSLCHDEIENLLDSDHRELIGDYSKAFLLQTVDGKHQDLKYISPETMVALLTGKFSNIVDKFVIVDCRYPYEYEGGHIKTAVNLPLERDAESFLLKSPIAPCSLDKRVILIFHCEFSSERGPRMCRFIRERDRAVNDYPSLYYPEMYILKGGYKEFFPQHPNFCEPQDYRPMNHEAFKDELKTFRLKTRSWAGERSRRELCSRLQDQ

[10] = Inhibitory activity against protein phosphatase type 2A at 10 uM; outline: as §1

Chain of Receptor-type tyrosine-protein phosphatase F (P10586 whole entry): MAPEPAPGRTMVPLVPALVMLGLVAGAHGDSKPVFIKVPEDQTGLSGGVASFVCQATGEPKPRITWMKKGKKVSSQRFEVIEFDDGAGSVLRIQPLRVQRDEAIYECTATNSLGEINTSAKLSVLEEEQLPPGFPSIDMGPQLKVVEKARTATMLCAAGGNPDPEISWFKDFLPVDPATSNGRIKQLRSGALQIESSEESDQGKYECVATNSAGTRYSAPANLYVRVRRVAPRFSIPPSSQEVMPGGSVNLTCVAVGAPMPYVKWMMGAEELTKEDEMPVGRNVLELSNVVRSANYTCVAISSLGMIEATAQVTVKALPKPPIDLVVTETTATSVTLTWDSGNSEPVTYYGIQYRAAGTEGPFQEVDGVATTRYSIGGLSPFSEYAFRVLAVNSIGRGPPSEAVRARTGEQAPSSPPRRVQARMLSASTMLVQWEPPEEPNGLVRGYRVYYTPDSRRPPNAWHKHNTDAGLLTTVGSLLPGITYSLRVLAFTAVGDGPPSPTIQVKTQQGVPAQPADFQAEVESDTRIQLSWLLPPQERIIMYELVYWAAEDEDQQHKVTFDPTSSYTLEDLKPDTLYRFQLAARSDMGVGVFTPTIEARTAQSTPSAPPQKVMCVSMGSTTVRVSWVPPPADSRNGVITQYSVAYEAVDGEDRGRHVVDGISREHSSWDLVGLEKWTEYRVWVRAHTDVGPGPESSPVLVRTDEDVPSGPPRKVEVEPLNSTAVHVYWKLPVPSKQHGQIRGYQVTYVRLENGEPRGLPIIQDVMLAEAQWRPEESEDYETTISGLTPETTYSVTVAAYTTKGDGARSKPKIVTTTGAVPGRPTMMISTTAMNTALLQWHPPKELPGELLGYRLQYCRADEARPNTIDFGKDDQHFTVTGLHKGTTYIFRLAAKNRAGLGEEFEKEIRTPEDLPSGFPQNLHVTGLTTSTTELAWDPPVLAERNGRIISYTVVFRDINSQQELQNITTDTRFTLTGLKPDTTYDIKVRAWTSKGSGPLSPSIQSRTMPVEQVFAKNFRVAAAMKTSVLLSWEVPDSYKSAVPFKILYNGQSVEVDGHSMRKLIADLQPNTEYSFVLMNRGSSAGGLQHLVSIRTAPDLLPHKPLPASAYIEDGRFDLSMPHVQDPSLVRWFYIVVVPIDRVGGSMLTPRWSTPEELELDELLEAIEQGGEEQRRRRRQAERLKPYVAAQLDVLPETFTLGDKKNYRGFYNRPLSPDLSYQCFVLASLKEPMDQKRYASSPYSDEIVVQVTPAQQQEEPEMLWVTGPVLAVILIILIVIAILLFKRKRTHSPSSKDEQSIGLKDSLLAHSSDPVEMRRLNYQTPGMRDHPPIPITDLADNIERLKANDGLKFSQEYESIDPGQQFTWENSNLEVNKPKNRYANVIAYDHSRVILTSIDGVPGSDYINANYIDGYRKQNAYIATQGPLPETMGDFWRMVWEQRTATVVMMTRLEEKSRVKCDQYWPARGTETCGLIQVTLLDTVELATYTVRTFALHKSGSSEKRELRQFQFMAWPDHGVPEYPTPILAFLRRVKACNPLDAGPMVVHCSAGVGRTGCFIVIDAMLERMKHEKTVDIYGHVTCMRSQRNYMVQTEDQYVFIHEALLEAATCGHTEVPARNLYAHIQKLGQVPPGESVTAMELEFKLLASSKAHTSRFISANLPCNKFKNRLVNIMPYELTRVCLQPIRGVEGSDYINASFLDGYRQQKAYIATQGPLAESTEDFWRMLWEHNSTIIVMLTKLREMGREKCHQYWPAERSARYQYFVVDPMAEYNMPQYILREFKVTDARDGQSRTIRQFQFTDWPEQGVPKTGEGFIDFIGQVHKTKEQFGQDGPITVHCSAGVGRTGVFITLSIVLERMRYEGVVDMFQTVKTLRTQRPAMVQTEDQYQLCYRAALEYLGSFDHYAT
Chain of Dual specificity protein phosphatase 3 (P51452 whole entry, looked up): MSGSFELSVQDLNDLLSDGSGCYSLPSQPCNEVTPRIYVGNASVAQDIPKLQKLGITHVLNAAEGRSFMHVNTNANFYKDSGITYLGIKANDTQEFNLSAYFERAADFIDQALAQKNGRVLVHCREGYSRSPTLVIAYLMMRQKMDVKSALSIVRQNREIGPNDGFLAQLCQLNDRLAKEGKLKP
Chain of Serine/threonine-protein phosphatase PP1-gamma catalytic subunit (P36873 2-323 limits assumed): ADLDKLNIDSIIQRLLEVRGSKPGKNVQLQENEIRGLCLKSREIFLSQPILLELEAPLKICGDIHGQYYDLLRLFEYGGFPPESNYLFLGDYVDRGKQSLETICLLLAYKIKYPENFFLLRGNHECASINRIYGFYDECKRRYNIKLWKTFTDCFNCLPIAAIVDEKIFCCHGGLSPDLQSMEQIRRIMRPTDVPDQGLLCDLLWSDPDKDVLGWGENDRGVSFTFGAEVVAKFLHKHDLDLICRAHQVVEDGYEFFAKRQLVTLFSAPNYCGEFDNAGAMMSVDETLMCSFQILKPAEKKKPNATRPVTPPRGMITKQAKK
Chain of Tyrosine-protein phosphatase YopH (Yersinia enterocolitica) (P15273 whole entry): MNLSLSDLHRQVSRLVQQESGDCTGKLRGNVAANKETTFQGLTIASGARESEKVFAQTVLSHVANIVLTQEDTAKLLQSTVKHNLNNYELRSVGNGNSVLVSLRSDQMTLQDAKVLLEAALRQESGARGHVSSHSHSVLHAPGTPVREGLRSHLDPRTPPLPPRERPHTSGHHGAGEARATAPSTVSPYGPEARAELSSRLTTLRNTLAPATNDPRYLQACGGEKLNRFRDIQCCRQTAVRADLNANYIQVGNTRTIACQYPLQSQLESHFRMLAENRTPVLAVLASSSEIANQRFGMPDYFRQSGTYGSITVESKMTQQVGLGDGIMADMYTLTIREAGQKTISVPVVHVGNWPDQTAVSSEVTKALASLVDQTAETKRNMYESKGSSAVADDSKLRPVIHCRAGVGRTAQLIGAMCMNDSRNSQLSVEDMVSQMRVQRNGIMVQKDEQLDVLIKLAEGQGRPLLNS

SMILES: COc1ccc(O)c(CC(=O)c2ccc3c(-c4ccc(OCC(=O)O)cc4)nocc2-3)c1
- inhibition [1]: 48.7%

SMILES: COc1ccc(C(=O)c2ccc3c(-c4ccc(OCC(=O)NCN5CCOCC5)cc4)nocc2-3)cc1
- inhibition [1]: inactive

SMILES: Cc1onc(-c2ccc(OCC(=O)O)cc2)c2cccc1-2
- inhibition [1]: inactive

SMILES: CCOC(=O)COc1ccc(-c2nocc3cccc2-3)cc1
- inhibition [1]: 2.1%

SMILES: CC(=O)c1ccc2c(-c3ccc(OCC(=O)O)cc3)nocc1-2
- inhibition [1]: inactive

SMILES: O=C(O)COc1ccc(-c2nocc3c(C(=O)c4ccco4)ccc2-3)cc1
- inhibition [1]: inactive

SMILES: O=C(O)COc1ccc(-c2nocc3c(C(=O)C4CCCC4)ccc2-3)cc1
- inhibition [1]: 15.7%

SMILES: O=C(c1ccc2c(-c3ccc(OC(C(=O)O)C(=O)O)cc3)nocc1-2)C1CCCC1
- IC50 [2]: 8.19 µM
- inhibition [1]: 76.7%

SMILES: O=C(c1ccc2c(-c3ccc(OC(CCO)C(=O)O)cc3)nocc1-2)C1CCCC1 (configuration not stated)
- inhibition [1]: inactive

SMILES: O=C(O)COc1ccc(-c2noc(-c3ccccc3)c3cccc2-3)cc1
- inhibition [1]: 1.1%

SMILES: O=C(O)COc1ccc(-c2nocc3c(C(=O)c4ccc(Cl)cc4Cl)ccc2-3)cc1
- inhibition [1]: 38%

SMILES: COc1cccc(C(=O)c2ccc3c(-c4ccc(OCC(=O)O)cc4)nocc2-3)c1
- IC50 [2]: 1.96 µM
- inhibition [1]: 87.4%

SMILES: COc1ccc(CC(=O)c2ccc3c(-c4ccc(OCC(=O)O)cc4)nocc2-3)cc1
- IC50 [2]: 5.63 µM
- inhibition [1]: 85.5%

SMILES: COc1ccc(C(=O)c2ccc3c(-c4ccc(OCC(=O)N5CCN(Cc6ccccc6)CC5)cc4)nocc2-3)cc1
- IC50 [2]: 5.48 µM
- inhibition [1]: 68.8%

SMILES: COc1ccc(-c2nocc3cccc2-3)cc1
- inhibition [1]: 3%

SMILES: COc1ccc(C(=O)c2ccc3c(-c4ccc(OC(C(=O)O)C(=O)O)cc4)nocc2-3)cc1
- inhibition [1]: 3.3%

SMILES: O=C(O)COc1ccc(-c2nocc3cccc2-3)cc1
- inhibition [1]: 27.4%

SMILES: Oc1ccc(-c2nocc3cccc2-3)cc1
- inhibition [1]: 18.5%

SMILES: COCCNCc1ccc(C(=O)c2ccc3c(-c4ccc(OCC(=O)O)cc4)nocc2-3)cc1
- inhibition [1]: 10.2%

SMILES: O=C(O)COc1ccc(-c2nocc3c(C(=O)CCC4CCCC4)ccc2-3)cc1
- inhibition [1]: 42.4%

SMILES: CCOC(=O)/C=C/c1ccc2c(-c3ccc(OCC(=O)O)cc3)nocc1-2
- inhibition [1]: inactive

SMILES: CCCCCCCCCCCCCCC(=O)c1ccc2c(-c3ccc(OCC(=O)O)cc3)nocc1-2
- IC50 [2]: 0.27 µM
- inhibition [1]: 101%

SMILES: O=C(O)COc1ccc(-c2nocc3c(C(=O)c4cccc(C(F)(F)F)c4)ccc2-3)cc1
- IC50 [2]: 7.55 µM
- inhibition [1]: 68.9%

SMILES: N#Cc1cccc(C(=O)c2ccc3c(-c4ccc(OCC(=O)O)cc4)nocc2-3)c1
- inhibition [1]: inactive

SMILES: COc1ccc(C(=O)c2ccc3c(-c4ccc(OCC(=O)O)cc4)noc(C)c2-3)cc1
- inhibition [1]: inactive

SMILES: COc1ccccc1C(=O)c1ccc2c(-c3ccc(OCC(=O)O)cc3)nocc1-2
- inhibition [1]: 3.8%

SMILES: COc1ccc(-c2nocc3c(C(=O)c4ccc(Cl)cc4Cl)ccc2-3)cc1
- IC50 [2]: 3.4 µM
- inhibition [1]: 101%

SMILES: COc1ccc(C(=O)c2ccc3c(-c4ccc(O[C@@H](Cc5ccccc5)C(=O)O)cc4)nocc2-3)cc1
- inhibition [3]: 10.3%
- inhibition [4]: 95.7%
- inhibition [5]: 96.8%
- inhibition [6]: -6.83%
- inhibition [7]: 63.5%
- IC50 [2]: 7.82 µM
- inhibition [8]: 17.3%
- inhibition [1]: 80.1%
- inhibition [9]: 89.7%

SMILES: COc1ccc(C(=O)c2ccc3c(-c4cc(Br)c(OCC(=O)O)c(Br)c4)nocc2-3)cc1
- inhibition [3]: 40.5%
- inhibition [4]: 100%
- inhibition [5]: 101%
- inhibition [6]: 53.4%
- inhibition [7]: 106%
- IC50 [2]: 1.64 µM
- inhibition [8]: 57.7%
- inhibition [1]: 101%
- inhibition [9]: 100%
- inhibition [10]: 41.8%

SMILES: O=C(O)COc1ccc(-c2nocc3c(C(=O)c4ccc(Cl)cc4)ccc2-3)cc1
- inhibition [1]: 14.3%

SMILES: COc1ccc(C(=O)c2ccc3c(-c4ccc(OCC(=O)NCCO)cc4)nocc2-3)cc1
- inhibition [1]: inactive

SMILES: COc1ccc(C(=O)c2ccc3c(-c4ccc(OC)cc4)nocc2-3)cc1
- inhibition [1]: 32%

SMILES: O=C(O)COc1ccc(-c2nocc3c(C(=O)c4ccccc4F)ccc2-3)cc1
- inhibition [1]: 11.9%

Reference: ChEMBL document CHEMBL1149392, “PTP-1B inhibitors: cyclopenta[d][1,2]-oxazine derivatives” (Bioorg Med Chem Lett, 2006)
